Experimental data published in ChEMBL document CHEMBL1817593, “C5'-Alkyl Substitution Effects on Digitoxigenin α-l-Glycoside Cancer Cytotoxicity” (ACS Med Chem Lett, 2011).

Assays:
NCI-H460 [1] = experiment: Cytotoxicity against human NCI-H460 cells assessed as cell death in serum free medium at 250 nM after 12 hrs by Hoechst 33342/propidium iodide staining based fluorescence microscopy; format: functional
Method in brief: (§1)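 NCI-H460 human lung cancer cells exposed 12 h to 10 nM–10 μM drug, including a 50 nM single-concentration test. Nuclei were stained with Hoechst 33342 and necrotic cells with propidium iodide. Apoptotic cells were scored by condensed or fragmented blue nuclei and necrotic cells by red PI staining. Total cell death (apoptosis plus necrosis) was recorded; N = 6.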

NCI-H460 [2] = experiment: Induction of apoptosis in human NCI-H460 cells in serum free medium after 12 hrs by Hoechst 33342/propidium iodide staining based fluorescence microscopy; format: functional, cell-based; details: for IC50: NCI-H460, 12 h
Method in brief: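 NCI-H460 cells treated for 12 h at 10 nM to 10 μM. Total cell death (apoptosis plus necrosis) scored by Hoechst 33342/propidium iodide staining, with N = 6 and two-way ANOVA. IC50 obtained by nonlinear regression. Table values are the mean of three independent experiments with duplicate determinations.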

NCI-H460 [3] = experiment: Cytotoxicity against human NCI-H460 cells assessed as cell viability at 50 nM after 48 hrs by MTT assay; format: functional; details: NCI-H460, 48 h, read-out: Activity
Method in brief: (§2)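 Viability of NCI-H460 cells was measured by MTT (mitochondrial enzymatic activity) after 48 h exposure, within a dose series spanning 1 nM–10 μM. N = 9, analysed by two-way ANOVA.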

NCI-H460 [4] = experiment: Cytotoxicity against human NCI-H460 cells assessed as cell death in serum free medium at 1000 nM after 12 hrs by Hoechst 33342/propidium iodide staining based fluorescence microscopy; format: functional; method in brief: as §1
NCI-H460 [5] = experiment: Cytotoxicity against human NCI-H460 cells assessed as cell viability at 100 nM after 48 hrs by MTT assay; format: functional; details: NCI-H460, 48 h, read-out: Activity; method in brief: as §2
NCI-H460 [6] = experiment: Cytotoxicity against human NCI-H460 cells assessed as cell death in serum free medium at 10000 nM after 12 hrs by Hoechst 33342/propidium iodide staining based fluorescence microscopy; format: functional; method in brief: as §1
NCI-H460 [7] = experiment: Cytotoxicity against human NCI-H460 cells assessed as cell death in serum free medium at 500 nM after 12 hrs by Hoechst 33342/propidium iodide staining based fluorescence microscopy; format: functional; method in brief: as §1
NCI-H460 [8] = experiment: Cytotoxicity against human NCI-H460 cells assessed as cell viability at 10 nM after 48 hrs by MTT assay; format: functional; details: NCI-H460, 48 h, read-out: Activity; method in brief: as §2
NCI-H460 [9] = experiment: Cytotoxicity against human NCI-H460 cells assessed as cell death in serum free medium at 100 nM after 12 hrs by Hoechst 33342/propidium iodide staining based fluorescence microscopy; format: functional; method in brief: as §1
NCI-H460 [10] = experiment: Cytotoxicity against human NCI-H460 cells assessed as cell death in serum free medium at 10 nM after 12 hrs by Hoechst 33342/propidium iodide staining based fluorescence microscopy; format: functional; method in brief: as §1
NCI-H460 [11] = experiment: Cytotoxicity against human NCI-H460 cells assessed as cell viability at 1 nM after 48 hrs by MTT assay; format: functional; details: NCI-H460, 48 h, read-out: Activity; method in brief: as §2
NCI-H460 [12] = experiment: Cytotoxicity against human NCI-H460 cells assessed as cell viability at 25 nM after 48 hrs by MTT assay; format: functional; details: NCI-H460, 48 h, read-out: Activity; method in brief: as §2
NCI-H460 [13] = experiment: Cytotoxicity against human NCI-H460 cells assessed as cell death in serum free medium at 25 nM after 12 hrs by Hoechst 33342/propidium iodide staining based fluorescence microscopy; format: functional; method in brief: as §1
NCI-H460 [14] = experiment: Cytotoxicity against human NCI-H460 cells assessed as cell viability at 500 nM after 48 hrs by MTT assay; format: functional; details: NCI-H460, 48 h, read-out: Activity; method in brief: as §2
NCI-H460 [15] = experiment: Growth inhibition of human NCI-H460 cells after 48 hrs by MTT assay; format: functional
Method in brief: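 NCI-H460 viability measured by MTT (mitochondrial enzymatic activity) after 48 h exposure at 1 nM to 10 μM. GI50 derived from dose-response curves, with N = 9 and two-way ANOVA. Values are the mean of three independent experiments with duplicate determinations.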

NCI-H460 [16] = experiment: Cytotoxicity against human NCI-H460 cells assessed as cell viability at 1000 nM after 48 hrs by MTT assay; format: functional; details: NCI-H460, 48 h, read-out: Activity; method in brief: as §2
NCI-H460 [17] = experiment: Cytotoxicity against human NCI-H460 cells assessed as cell death in serum free medium at 75 nM after 12 hrs by Hoechst 33342/propidium iodide staining based fluorescence microscopy; format: functional; method in brief: as §1
NCI-H460 [18] = experiment: Induction of apoptosis in human NCI-H460 cells in serum free medium at 50 nM after 12 hrs by Hoechst 33342/propidium iodide staining based fluorescence microscopy; format: functional
Method in brief: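 NCI-H460 cells exposed to a single 50 nM concentration for 12 h. Cells stained with Hoechst 33342 and propidium iodide. Blue cells with condensed or fragmented nuclei were scored as apoptotic and red, ruptured cells as necrotic. Result given as % apoptotic cell death; N = 6, one-way ANOVA.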

NCI-H460 [19] = experiment: Cytotoxicity against human NCI-H460 cells assessed as cell viability after 48 hrs by MTT assay; format: functional; details: NCI-H460, 48 h
Method in brief: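 NCI-H460 cells were exposed to drug for 48 h, and viability was read by MTT as mitochondrial enzymatic activity. GI50 was derived from dose-response curves (1 nM–10 μM). Values are from three independent experiments with duplicate determinations, given with standard error of the mean.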

NCI-H460 [20] = experiment: Cytotoxicity against human NCI-H460 cells assessed as cell death in serum free medium at 50 nM after 12 hrs by Hoechst 33342/propidium iodide staining based fluorescence microscopy; format: functional; method in brief: as §1
NCI-H460 [21] = experiment: Ratio of digitoxin IC50 to compound IC50 for human NCI-H460 cells after 12 hrs by Hoechst 33342/propidium iodide staining based fluorescence microscopy; format: functional

Row | Compound | Activity (NCI-H460 [1]) [%] | Activity (NCI-H460 [2]) | IC50 (NCI-H460 [2]) [nM] | viability at 0.05 µM (NCI-H460 [3]) [%] | Activity (NCI-H460 [4]) [%] | viability at 0.1 µM (NCI-H460 [5]) [%] | Activity (NCI-H460 [6]) [%] | Activity (NCI-H460 [7]) [%] | viability at 0.01 µM (NCI-H460 [8]) [%] | Activity (NCI-H460 [9]) [%] | Activity (NCI-H460 [10]) [%] | viability at 0.001 µM (NCI-H460 [11]) [%] | viability at 0.025 µM (NCI-H460 [12]) [%] | Activity (NCI-H460 [13]) [%] | viability at 0.5 µM (NCI-H460 [14]) [%] | GI50 (NCI-H460 [15]) | GI50 (NCI-H460 [15]; NCI-H460, 48 h) [nM] | viability at 1 µM (NCI-H460 [16]) [%] | Activity (NCI-H460 [17]) [%] | Activity (NCI-H460 [18]) [%] | further results
1 | CC[C@@H]1O[C@@H](O[C@H]2CC[C@@]3(C)[C@H](CC[C@@H]4[C@@H]3CC[C@]3(C)[C@@H](C5=CC(=O)OC5)CC[C@]43O)C2)CC[C@H]1O | 87.87 | Dose-dependent effect | 87.3 | 8.21 | 100 | 6.81 | 100 | 99.58 | 20.6 | 69.05 | 13.46 | 73.3 | 9.23 | 19.43 | 5.41 | Dose-dependent effect | 2 | 4.5 | 39.69 | 18.75 | GI50 (NCI-H460 [19]): 2.19 nM; Activity (NCI-H460 [20]): 22.56%
2 | CCC[C@@H]1O[C@@H](O[C@H]2CC[C@@]3(C)[C@H](CC[C@@H]4[C@@H]3CC[C@]3(C)[C@@H](C5=CC(=O)OC5)CC[C@]43O)C2)[C@H](O)[C@H](O)[C@H]1O | 84.94 | Dose-dependent effect | 116 | 9.27 | 100 | 7.06 | 100 | 100 | 39.3 | 52.06 | 15.86 | 81.4 | 16.1 | 20.15 | 5.87 | Dose-dependent effect | 5 | 5.81 | 34.1 | 15.692 | GI50 (NCI-H460 [19]): 4.88 nM; Activity (NCI-H460 [20]): 23.16%
3 | CC(C)[C@@H]1O[C@@H](O[C@H]2CC[C@@]3(C)[C@H](CC[C@@H]4[C@@H]3CC[C@]3(C)[C@@H](C5=CC(=O)OC5)CC[C@]43O)C2)[C@H](O)[C@H](O)[C@H]1O | 73.97 | Dose-dependent effect | 130 | 22.8 | 100 | 9.88 | 100 | 100 | 47.3 | 45.94 | 12.81 | 77.4 | 35 | 19.33 | 6.11 | Dose-dependent effect | 6 | 5.76 | 37.08 | 15.425 | GI50 (NCI-H460 [19]): 6.32 nM; Activity (NCI-H460 [20]): 24.42%
4 | CC(C)C[C@@H]1O[C@@H](O[C@H]2CC[C@@]3(C)[C@H](CC[C@@H]4[C@@H]3CC[C@]3(C)[C@@H](C5=CC(=O)OC5)CC[C@]43O)C2)[C@H](O)[C@H](O)[C@H]1O | 68.62 | Dose-dependent effect | 167 | 26.1 | 100 | 12.4 | 100 | 100 | 57.7 | 36.73 | 12.15 | 82.4 | 40.6 | 14.36 | 6.69 | Dose-dependent effect | 13 | 5.9 | 24.5 | 9.9487 | GI50 (NCI-H460 [19]): 13.4 nM; Activity (NCI-H460 [20]): 17.66%
5 | CC[C@@H]1O[C@@H](O[C@H]2CC[C@@]3(C)[C@H](CC[C@@H]4[C@@H]3CC[C@]3(C)[C@@H](C5=CC(=O)OC5)CC[C@]43O)C2)[C@H](O)[C@H](O)[C@H]1O | 98.51 | Dose-dependent effect | 56.9 | 8.28 | 100 | 6.64 | 100 | 100 | 20 | 80.15 | 15.02 | 73.2 | 10.3 | 24.93 | 6.13 | Dose-dependent effect | 2 | 5.71 | 71.83 | 30.625 | GI50 (NCI-H460 [19]): 2.14 nM; Activity (NCI-H460 [20]): 42.16%
6 | C[C@@H]1O[C@@H](O[C@H]2CC[C@@]3(C)[C@H](CC[C@@H]4[C@@H]3CC[C@]3(C)[C@@H](C5=CC(=O)OC5)CC[C@]43O)C2)[C@H](O)[C@H](O)[C@H]1O | 100 | Dose-dependent effect | 51.7 | 7.16 | 100 | 6.11 | 100 | 100 | 11.8 | 89.5 | 16.47 | 77.8 | 8.72 | 24.53 | 5.81 | Dose-dependent effect | 2 | 5.46 | 78.16 | 41.603 | Ratio IC50 (NCI-H460 [21]): 4; GI50 (NCI-H460 [19]): 2.1 nM; Activity (NCI-H460 [20]): 48.79%
